Screens deposited in PubChem BioAssay by several laboratories.
Sampled rows, rich in hits. Any-hit rate of the full collection: about 2%.
VLA-4 inh: inhibition in a human VLA-4 binding assay. P13612. VLA-4 expressing cells, ligand binding flow cytometry. inhibition, % (about 7 µM as worked out from the volumes in the protocol). hit rate 0.2% among 330,000; in the data active = inhibition above about 50%
MT1-MMP act inh: blocks activation of human MT1-MMP; AID 651647; P50281; hit rate 0.061% among 360,000; GFP/RFP ratio change, % at 20 µM; HT1080 RFP-PRO-GFP cells, GFP/RFP ratio fluorescence, overnight; percent of plate control window, DMSO zero;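 active = GFP/RFP ratio change of at least 30% with cell ATP level not reduced by more than half and red fluorescence within 50% of control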
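Compound: 20 µM single dose, 1% DMSO / System: HT1080 RFP-PRO-GFP cells / Controls: DMSO and RFP-L50D-GFP cell wells / Read-out basis: GFP/RFP fluorescence ratio / Schedule: overnight compound exposure at 37 °C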
FGF22 binding: binders of recombinant human FGF22 by thermal shift; SYPRO orange fluorescence; percent of sucrose octasulfate shift, DMSO zero; Q9HCT0; activity (Tm shift, normalised), % at 9.99 µM; AID 651658; hit rate 1.5% among 340,000;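 active = mean Tm shift, scaled 0 neutral to 100 positive control, at about 1.3% or above, every replicate too, limit read from the data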
ABCB6 inh MLPCN: inhibitors of human ABC transporter ABCB6; fluorescence ratio to DMSO, % at 10 µM; AID 602162; hit rate 0.19% among 360,000; K562-ABCB6 porphyrin accumulation, flow cytometry, 1 h; active compounds read low; Q9NP58;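 active = fluorescence ratio to DMSO below 75%, the collection mean minus 3 SD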;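 note: signal is porphyrin accumulated inside mitochondria; lower ratio means ABCB6 inhibition with less porphyrin fluorescence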
Target sequence (Q9NP58 whole entry, looked up): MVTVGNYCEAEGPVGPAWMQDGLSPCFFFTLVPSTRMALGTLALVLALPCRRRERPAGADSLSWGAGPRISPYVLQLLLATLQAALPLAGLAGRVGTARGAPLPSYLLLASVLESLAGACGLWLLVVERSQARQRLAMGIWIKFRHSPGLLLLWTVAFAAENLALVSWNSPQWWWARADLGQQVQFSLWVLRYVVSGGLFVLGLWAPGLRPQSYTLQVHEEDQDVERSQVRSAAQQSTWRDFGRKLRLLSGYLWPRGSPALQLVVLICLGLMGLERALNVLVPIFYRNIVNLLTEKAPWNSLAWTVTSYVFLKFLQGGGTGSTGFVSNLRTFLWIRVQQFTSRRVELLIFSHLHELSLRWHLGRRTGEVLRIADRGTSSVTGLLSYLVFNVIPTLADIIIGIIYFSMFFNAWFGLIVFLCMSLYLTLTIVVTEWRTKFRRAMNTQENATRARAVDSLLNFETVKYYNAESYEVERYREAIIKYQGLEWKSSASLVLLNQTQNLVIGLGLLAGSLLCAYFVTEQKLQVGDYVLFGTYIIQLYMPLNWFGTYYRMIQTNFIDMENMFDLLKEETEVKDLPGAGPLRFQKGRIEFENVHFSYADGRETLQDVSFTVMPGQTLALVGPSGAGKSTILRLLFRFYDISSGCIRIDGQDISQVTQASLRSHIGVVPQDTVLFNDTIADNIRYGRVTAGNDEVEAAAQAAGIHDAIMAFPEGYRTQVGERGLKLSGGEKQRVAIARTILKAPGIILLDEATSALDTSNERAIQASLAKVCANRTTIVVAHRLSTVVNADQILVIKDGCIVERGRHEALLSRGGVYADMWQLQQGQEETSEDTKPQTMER
DAGLB inh: diacylglycerol lipase beta (human) inhibition; Q8NCG7; HEK293T DAGLB membrane lysate, EnzChek fluorogenic substrate; inhibition, % at 5.17 µM; hit rate 0.059% among 340,000; AID 504411; in the data active = inhibition above about 34%
Exocytosis inh: lytic granule exocytosis inhibition; TALL-104 LAMP-1 surface exposure, flow cytometry; cells stimulated with thapsigargin and PMA; inhibition, % at 10 µM; hit rate 0.66% among 360,000; AID 651702;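 active = inhibition above about 55%, limit read from the data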
DAGLB confirm: DAGLB (human) inhibition, confirmation screen. hit rate 73% among 190. HEK293T DAGLB membrane lysate, EnzChek fluorogenic substrate. inhibition, % at 5.17 µM. AID 504445. shares compounds with DAGLB inh;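 active = mean inhibition over triplicate wells above a set limit taken from the primary lipase screen, cut at about 34% in these data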
ABCB6 blocker 1: inhibitors of human ABC transporter ABCB6 | 700 tested, under 10 active | AID 602430 | K562-ABCB6 porphyrin accumulation, flow cytometry, 1 h; active compounds read low | ratio response (% of DMSO), % at 10 µM | shares compounds with ABCB6 inh MLPCN;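 active = repeat-averaged ratio response below 75% of DMSO, the collection mean minus 3 SD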;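 note: median porphyrin fluorescence at 575 nm with 488 nm excitation from mitochondria; lower ratio means less porphyrin signal so ABCB6 inhibition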
K562 vector FC: effect in K562 cells lacking ABCB6, counter-screen. AID 624484. shares compounds with ABCB6 inh MLPCN. 25 tested, under 10 active. percent response (fluorescence), % at 100 µM. K562 empty-vector cells, flow cytometry fluorescence, 1 h;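 active = compounds whose half-maximal effective concentration is below 100 µM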
MT1-MMP act val: blocks activation of human MT1-MMP in validation testing. inhibition, % at 20 µM. HT1080 RFP-PRO-GFP cells, GFP and RFP fluorescence ratio, overnight. shares compounds with MT1-MMP act inh. hit rate 10% among 200. AID 652235;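 active = inhibition of at least 50% in the primary cell screen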
A number is an active result; i = inactive; nt = not tested or not shown.

SMILES	VLA-4 inh	MT1-MMP act inh	FGF22 binding	ABCB6 inh MLPCN	DAGLB inh	Exocytosis inh	DAGLB confirm	others
O=C(O)c1ccc(N=N/C(=N\Nc2ccc(C(=O)O)cc2)c2ccccc2)cc1	i	30.6	i	i	38.6	i	i	MT1-MMP act val=i
COCC(=O)Nc1ccc2c(c1)C(=O)N(C)[C@@H]1CC[C@@H](CC(=O)NCc3ccccc3F)O[C@@H]1CO2	nt	nt	i	nt	nt	nt	nt
CCCN(C)C[C@@H]1OCCCC[C@@H](C)Oc2ccc(NC(=O)NC(C)C)cc2C(=O)N([C@H](C)CO)C[C@@H]1C	nt	nt	i	nt	nt	nt	nt
CN(C)c1ccc(N=Nc2ccccc2C(=O)OCC(=O)NCC2CCCCC2)cc1	i	i	i	i	39.3	i	43.2
CCOC(=O)C1(CCOc2ccccc2)CCN(Cc2cnc(SC)nc2)CC1	i	i	i	i	i	i	nt
CC1=NN(c2ccccc2)C(=O)C1N=Nc1ccc(N)cc1 (stereo not given)	i	52.5	nt	i	35.0	i	38.4	MT1-MMP act val=62.4
COc1ccc(NC(=O)c2ccco2)cc1NC(=O)c1ccco1	i	i	nt	i	i	i	nt
C[C@H]1CN([C@@H](C)CO)C(=O)CCCn2cc(nn2)CO[C@H]1CN(C)Cc1cccc(C(F)(F)F)c1	nt	nt	i	nt	nt	nt	nt
CC(C)C(=O)NC(c1cccs1)c1cc([N+](=O)[O-])c2cccnc2c1O (stereo not given)	i	i	nt	i	36.2	i	i
COc1ccccc1N=Nc1nc(-c2ccccc2)c(-c2ccccc2)[nH]1	i	30.7	i	i	39.8	i	49.6	MT1-MMP act val=i
O=C1c2ccccc2C(=O)c2c(O)c(O)cc(O)c21	i	47.4	i	i	37.1	i	i	MT1-MMP act val=i
CC(C)NC(=O)N1[C@H](CO)[C@H]2c3ccccc3N(C(=O)Nc3ccc(F)cc3)C[C@H]21	nt	nt	i	nt	nt	nt	nt
Cc1cccc(CS(=O)(=O)c2ncc(Cl)c(C(=O)Nc3c(C)cccc3C)n2)c1	i	i	i	i	i	i	nt	ABCB6 blocker 1=i
CCCN1C(=O)/C(=C2/C=Cc3ccccc3N2CC)SC1=S	i	45.2	i	i	53.6	i	73.1	MT1-MMP act val=i
COc1ccc(CN(C)C[C@H]2OCCCC[C@@H](C)Oc3ccc(NC(=O)Nc4ccc(C(F)(F)F)cc4)cc3C(=O)N([C@@H](C)CO)C[C@H]2C)cc1	nt	nt	i	nt	nt	nt	nt
CCN(CC)c1ccc(N=Nc2nn(C)c(C)c2[N+](=O)[O-])cc1	i	i	i	i	44.0	i	45.9
O=C(NNC(=O)c1ccccc1OCc1ccccc1)c1ccccc1F	i	i	i	i	i	i	nt
C[C@@H]1CN([C@H](C)CO)C(=O)c2cc(NC(=O)CCCN(C)C)ccc2O[C@@H](C)CCCCO[C@H]1CN(C)S(=O)(=O)c1cccs1	nt	nt	i	nt	nt	nt	nt
CCN(Cc1ccccc1)c1ccc(N=Nc2nn(C)c(C)c2[N+](=O)[O-])cc1	i	i	i	i	58.8	i	55.8
C[C@@H]1CCCCO[C@H](CN(C)C(=O)CCCN(C)C)[C@@H](C)CN([C@H](C)CO)C(=O)c2cc(NC(=O)CCCN(C)C)ccc2O1	nt	nt	i	nt	nt	nt	nt
Cc1cccc(C)c1NC(=O)c1nc(S(=O)(=O)Cc2ccccc2)ncc1Cl	i	i	i	i	i	i	nt	K562 vector FC=i
CN(C)c1ccc(N=Nc2ccc(S(N)(=O)=O)cc2)cc1	i	i	i	i	39.3	i	39.0
O=C(c1cc(O)c(O)c([N+](=O)[O-])c1)c1ccccc1F	i	i	i	i	37.7	i	i
COCC(=O)Nc1ccc2c(c1)[C@H]1C[C@@H](CC(=O)NCCc3ccccc3)O[C@H](CO)[C@H]1O2	nt	nt	i	nt	nt	nt	nt
CC1(C)CCCN(C(=O)c2ccc3c(c2NCCO)C(=O)c2ccccc2C3=O)C1	i	40.0	nt	i	40.5	i	44.5	MT1-MMP act val=i
SMILES	VLA-4 inh	MT1-MMP act inh	FGF22 binding	ABCB6 inh MLPCN	DAGLB inh	Exocytosis inh	DAGLB confirm	others
CC1(C(=O)NS(=O)(=O)c2ccccc2)CCN1C(=O)CCc1ccc(Cl)cc1Cl (stereo not given)	nt	i	i	i	nt	i	nt	ABCB6 blocker 1=i
Cc1sc(NC(=O)CSc2nnnn2C(C)C)c(C#N)c1C	i	i	i	i	i	i	nt
Cc1noc(C)c1NC(=O)N[C@H]1C=C[C@@H](CC(=O)Nc2ccc(-c3ccccc3)cc2)O[C@@H]1CO	nt	nt	i	nt	nt	nt	nt
Cc1ccccc1NC1=C(Cl)C(=O)OC1OC(=O)c1ccco1 (stereo not given)	i	i	i	i	35.9	i	i
COc1ccc(/C=C(\C#N)C(=O)OCC(=O)NCc2ccco2)cc1	i	i	i	i	i	i	nt
COc1ccc(S(=O)(=O)/N=C2\C=C(Nc3ccc(O)cc3)C(=O)c3ccccc32)cc1	i	i	i	i	55.2	68.5	50.0
N#Cc1c([N+](=O)[O-])cc([N+](=O)[O-])cc1S(=O)(=O)Cc1ccccc1	i	i	i	i	i	i	nt
O=C(c1cccc(NC2=NC3CS(=O)(=O)CC3S2)c1)N1CCN(c2ccc(F)cc2)CC1 (stereo not given)	i	i	i	i	i	i	nt
COc1ccc2nc(-n3c(O)c(C4=c5ccccc5=NC4=O)[nH]c3=S)sc2c1	i	34.6	i	i	52.0	i	79.9	MT1-MMP act val=i
C[C@H](NC(=O)C[C@@H]1CC[C@@H](NC(=O)c2cccnc2)[C@H](CO)O1)c1ccccc1	nt	nt	i	nt	nt	nt	nt
O=C(C[C@@H]1CC[C@H]2[C@@H](COC[C@@H](O)CN2Cc2ccc(C(F)(F)F)cc2)O1)NCCc1ccccc1	nt	nt	i	nt	nt	nt	nt
CCCOc1ccc(C(=O)NNC(=S)NC(=O)c2cc(-c3ccc(Cl)cc3)nc3ccccc23)cc1	i	i	nt	i	38.7	i	90.1
C[C@H](O)C#Cc1cnc2c(c1)C(=O)N([C@H](C)CO)C[C@H](C)[C@@H](CN(C)C(=O)Nc1ccc(C(F)(F)F)cc1)O2	nt	nt	i	nt	nt	nt	nt
CCCc1nnc(NC(=O)c2nc(S(=O)(=O)Cc3cccc(C)c3)ncc2Cl)s1	i	i	i	i	i	i	nt	K562 vector FC=i
CCn1c(SCC(=O)c2ccccc2)nnc1-c1cccnc1	i	i	i	71	i	i	nt	ABCB6 blocker 1=i
CNC[C@H]1Oc2ccc(NS(=O)(=O)c3cccs3)cc2CC(=O)N([C@@H](C)CO)C[C@@H]1C	nt	nt	i	nt	nt	nt	nt
